Measured values pooled from the literature.
Compare with care: the assays were run in different laboratories.
CDK4: Cyclin-dependent kinase 4 (CDK4, Homo sapiens, UniProt P11802)
CDK4 with cyclin D1: Cyclin-dependent kinase 4, with cyclin D1 (CDK4, Homo sapiens, UniProt P11802)
CDK4 with cyclin D3: Cyclin-dependent kinase 4, with cyclin D3 (CDK4, Homo sapiens, UniProt P11802)

| Structure (SMILES) | target | effect on | technique | concentration | remaining binding [%] |
| --- | --- | --- | --- | --- | --- |
| CCCCN(CCCC)C(=O)CN1C[C@@H](c2cc(OC)c3c(c2)OCO3)[C@H](C(=O)O)[C@H]1CC(C)(C)CCC | CDK4 | cell-free assay | competition with immobilised ligand | 1 µM | 100 |
| O=C(NCC1CCOCC1)c1n[nH]cc1NC(=O)c1c(F)cccc1F | CDK4 with cyclin D1 | binding | competition with immobilised ligand | 1 µM | 47 |
| C[C@H](c1ccc(F)cc1)N(Cc1cccc(C(=O)O)c1)C(=O)c1cnc2ccccc2c1 | CDK4 with cyclin D1 | cell-free assay | competition with immobilised ligand | 1 µM | 100 |
| Nc1ncc2c(n1)-c1c([nH]c3ccc(C#CC4CC4)cc13)CCCC2 | CDK4 with cyclin D3 | binding | competition with immobilised ligand | 1 µM | 93 |
| COc1cnc(Nc2cccc(S(N)(=O)=O)c2)nc1N1CCN(c2ccccc2)CC1 | CDK4 with cyclin D1 | binding | competition with immobilised ligand | 1 µM | 78 |
| O=C(c1ccc(Nc2nccc(-c3cc4ccccc4s3)n2)cc1)N1CCC(N2CCCC2)CC1 | CDK4 | binding | competition with immobilised ligand | 1 µM | 88 |
| C[C@@H](c1ccc(-n2cnc3c(N)ncnc32)cc1)N1CCc2nn(C)c(Cc3ccccc3)c2C1=O | CDK4 with cyclin D1 | binding | competition with immobilised ligand | 0.1 µM | 73 |
| Cc1nccc(COC(=O)N2C[C@@H]3[C@@H](CNC(=O)c4ccc5[nH]nnc5c4)[C@@H]3C2)n1 | CDK4 with cyclin D3 | cell-free assay | competition with immobilised ligand | 1 µM | 78 |
| Cc1cnn2ncc(-c3ccnc(N(C)C)n3)c2c1 | CDK4 | binding | – | 1 µM | 95 |
| O=C(NCCCN1CCOCC1)c1ccc(Nc2nccc(-c3cc4ccccc4s3)n2)cc1 | CDK4 with cyclin D1 | binding | competition with immobilised ligand | 1 µM | 83 |
| COc1ccnn2ncc(-c3ccnc(N(C)C)n3)c12 | CDK4 with cyclin D1 | binding | – | 1 µM | 97 |
| Cc1nc(N2CC[C@@H](O)C2)ncc1-c1cc(C(F)(F)F)cc2[nH]ncc12 | CDK4 | binding | competition with immobilised ligand | 1 µM | 63 |
| O=C(c1ccc(Nc2ncc(Cl)c(-c3ccc(Cl)s3)n2)cc1)N1CCC(N2CCCC2)CC1 | CDK4 with cyclin D3 | binding | competition with immobilised ligand | 1 µM | 0.9 |
| CNC(=O)[C@@H]1CC[C@@H](n2c(-c3ccc4cnccc4c3)nc3ccc(C(=O)NCc4cccc(C(N)=O)c4)cc32)C1 | CDK4 with cyclin D1 | binding | competition with immobilised ligand | 1 µM | 100 |
| FC(F)(F)Oc1cccc(-c2cnc3ccc(-c4ccncc4)nn23)c1 | CDK4 | cell-free assay | competition with immobilised ligand | 5 µM | 81 |
| O=C(NCCCN1CCOCC1)c1ccc(Nc2ncc(Cl)c(-c3ccc(Cl)s3)n2)cc1 | CDK4 with cyclin D1 | binding | competition with immobilised ligand | 1 µM | 0.5 |
| C=CC(=O)N1CCC(C(=O)NCC(=O)N2CCN(c3nc(-c4cnc(N)nc4C(F)F)nc(N4CCOCC4)n3)CC2)CC1 | CDK4 | binding | competition with immobilised ligand | 1 µM | 92 |

| Structure (SMILES) | target | effect on | technique | concentration | remaining binding [%] |
| --- | --- | --- | --- | --- | --- |
| c1cnn2ncc(-c3ccnc(N4CCC45COC5)n3)c2c1 | CDK4 with cyclin D1 | binding | – | 1 µM | 81 |
| FC(F)(F)c1ccc2c(c1)nc(-c1cccnc1)n2C1CC1 | CDK4 with cyclin D1 | cell-free assay | competition with immobilised ligand | 1 µM | 100 |
| O=C(Nc1c[nH]nc1C(=O)NC1CCNCC1)c1cc(F)cc(F)c1 | CDK4 with cyclin D1 | binding | competition with immobilised ligand | 1 µM | 66 |
| CC1CCCN1c1nccc(-c2cnn3ncccc23)n1 (stereo not drawn) | CDK4 with cyclin D3 | binding | – | 1 µM | 100 |
| c1cncc(-c2cccc(Nc3nccc(NC4CCCCC4)n3)c2)c1 | CDK4 with cyclin D3 | binding | competition with immobilised ligand | 10 µM | 86 |
| O=C(O)c1cc(-c2ccc(C3CCNCC3)cc2)c2ccc(-c3ccc(C(F)(F)F)cc3)cc2c1 | CDK4 with cyclin D3 | cell-free assay | competition with immobilised ligand | 1 µM | 100 |
| COc1cnc(Nc2cccc(S(N)(=O)=O)c2)nc1N1CCN(c2ccccc2)C(=O)C1 | CDK4 with cyclin D3 | binding | competition with immobilised ligand | 1 µM | 87 |
| N[C@@H]1CCN(c2nccc(-c3cnn4ncccc34)n2)C1 | CDK4 with cyclin D1 | binding | – | 1 µM | 100 |
| CC(=O)N1CCC(c2ccc(C(=O)NC3=NCCN3)cc2C(F)(F)F)CC1 | CDK4 with cyclin D1 | cell-free assay | competition with immobilised ligand | 1 µM | 94 |
| COc1ncc2cc3ccccc3nc2c1C#N | CDK4 with cyclin D3 | cell-free assay | competition with immobilised ligand | 5 µM | 100 |
| C[C@@H]1CCN(c2nccc(-c3cnn4ncccc34)n2)C1 | CDK4 | binding | – | 1 µM | 79 |
| Cc1cnc(Nc2ccc(C(=O)N3CCC(N4CCCC4)CC3)cc2)nc1-c1cc2ccccc2s1 | CDK4 with cyclin D3 | binding | competition with immobilised ligand | 1 µM | 2.7 |
| F[C@@H]1CCN(c2nccc(-c3cnn4ncccc34)n2)C1 | CDK4 with cyclin D3 | binding | – | 1 µM | 92 |
| O=S(=O)(NC1CCC(c2cc(F)ccc2F)(S(=O)(=O)c2ccc(Cl)cc2)CC1)C(F)(F)F (stereo not drawn) | CDK4 with cyclin D3 | cell-free assay | competition with immobilised ligand | 1 µM | 91 |
| O=C(c1ccc(Nc2ncc(Cl)c(-c3cc4ccccc4s3)n2)cc1)N1CCC(N2CCCC2)CC1 | CDK4 with cyclin D1 | binding | competition with immobilised ligand | 1 µM | 3.6 |
| CN(C)c1nccc(-c2cnn3ncccc23)n1 | CDK4 with cyclin D3 | binding | – | 1 µM | 100 |
